Source: BindingDB's records for doi:10.1021/jm970730q (Tulane University School of Medicine, 1998)
pIC50: −log10 of the molar value. Positions of bridges follow the written chain, without caps; N, C: chain ends. Non-standard residues stand in square brackets, D forms with d. Residues, ends and D or L forms follow the SMILES beside them. Dip = N[C@H](C(=O)O)C(c1ccccc1)c1ccccc1; 2Nal = N[C@@H](Cc1ccc2ccccc2c1)C(=O)O; 3Pal = N[C@@H](Cc1cccnc1)C(=O)O

Columns and labels:
[1] = molecular target: Somatostatin receptor type 1 (Homo sapiens, UniProt P30872); test: Binding affinity towards cloned human somatostatin 1 (hsst) receptor
Procedure, shortened: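 Membranes from CHO-K1 cells stably transfected with the human receptor subtype (calcium phosphate transfection, G418 selection), homogenised and washed in Tris-HCl. Separated by filtration on PEI-soaked GF/C filters; nonspecific binding with 1.0 µM SRIF.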

[2] = molecular target: Somatostatin receptor type 4 (Homo sapiens, UniProt P31391); test: Binding affinity towards cloned human somatostatin 4 (hsst) receptor
Sequence of Somatostatin receptor type 4 (P31391 whole entry): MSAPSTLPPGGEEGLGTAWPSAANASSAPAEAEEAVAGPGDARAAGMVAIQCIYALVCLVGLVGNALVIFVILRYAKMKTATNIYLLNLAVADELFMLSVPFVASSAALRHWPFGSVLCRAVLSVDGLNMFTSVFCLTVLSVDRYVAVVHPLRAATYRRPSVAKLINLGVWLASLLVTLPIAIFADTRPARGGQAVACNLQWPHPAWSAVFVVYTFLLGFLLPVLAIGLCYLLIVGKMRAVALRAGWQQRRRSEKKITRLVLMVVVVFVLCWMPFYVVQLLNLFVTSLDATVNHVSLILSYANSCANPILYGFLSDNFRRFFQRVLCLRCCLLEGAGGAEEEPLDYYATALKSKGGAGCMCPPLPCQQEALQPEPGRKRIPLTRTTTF

Sequence of Somatostatin receptor type 1 (P30872 whole entry): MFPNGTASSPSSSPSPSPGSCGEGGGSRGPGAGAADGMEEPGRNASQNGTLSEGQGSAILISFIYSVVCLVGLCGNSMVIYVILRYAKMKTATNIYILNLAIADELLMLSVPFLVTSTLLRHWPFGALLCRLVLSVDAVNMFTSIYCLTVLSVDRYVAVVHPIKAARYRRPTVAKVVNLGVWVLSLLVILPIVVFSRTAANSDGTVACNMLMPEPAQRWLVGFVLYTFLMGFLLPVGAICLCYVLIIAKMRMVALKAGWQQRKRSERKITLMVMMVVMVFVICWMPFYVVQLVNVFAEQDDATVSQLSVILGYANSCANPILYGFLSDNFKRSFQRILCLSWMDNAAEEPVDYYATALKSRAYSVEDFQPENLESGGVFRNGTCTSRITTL

pIC50 [1] | pIC50 [2] | SMILES
6.00 | – | CC(C)[C@@H]1NC(=O)[C@H](CCCCN)NC(=O)[C@@H](Cc2c[nH]c3ccccc23)NC(=O)[C@H](Cc2c[nH]cn2)NC(=O)[C@H](NC(=O)[C@@H](N)C(c2ccccc2)c2ccccc2)CSSC[C@@H](C(=O)N[C@H](C(N)=O)C(c2ccccc2)c2ccccc2)NC1=O [H-Dip-cyclo[DCys-His-DTrp-Lys-Val-Cys]-Dip-NH2] (H-[Dip][dC]H[dW]KVC[Dip]-NH2; disulfide 2-7)
– | 6.00 | CC(C)[C@@H]1NC(=O)[C@H](CCCCN)NC(=O)[C@@H](Cc2c[nH]c3ccccc23)NC(=O)[C@H](Cc2c[nH]cn2)NC(=O)[C@H](NC(=O)[C@@H](N)C(c2ccccc2)c2ccccc2)CSSC[C@@H](C(=O)N[C@@H](Cc2ccc3ccccc3c2)C(N)=O)NC1=O [H-Dip-cyclo[DCys-His-DTrp-Lys-Val-Cys]-Nal-NH2] (H-[Dip][dC]H[dW]KVC[2Nal]-NH2; disulfide 2-7)
6.00 | 6.00 | CC(C)[C@@H]1NC(=O)[C@H](CCCCN)NC(=O)[C@@H](Cc2c[nH]c3ccccc23)NC(=O)[C@H](Cc2cccnc2)NC(=O)[C@H](NC(=O)[C@@H](N)C(c2ccccc2)c2ccccc2)CSSC[C@@H](C(=O)N[C@H](C(N)=O)C(c2ccccc2)c2ccccc2)NC1=O [H-Dip-cyclo[DCys-Pal-DTrp-Lys-Val-Cys]-Dip-NH2] (H-[Dip][dC][3Pal][dW]KVC[Dip]-NH2; disulfide 2-7)
